# This is a sample that favours compounds with a hit; in the whole collection about 1.8% have one here.
# ZTA DNA inh = ZTA (EBV) inhibition in EBNA-1 counter-screen; inhibition, % at 11 µM; AID 2234; P03206; ZTA-DNA binding, fluorescence polarization; 320,000 tested, 0.15% active; in the data active = inhibition above about 33%
# Apaf-1 inh = human Apaf-1 inhibition; reconstituted apoptosome caspase-3 activity, DEVD-Rh110 fluorescence; 330,000 tested, 0.71% active; inhibition, % at 20 µM; active = inhibition of at least 40% at 20 µM
#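 Material: cell-free apoptosome with Apaf-1, procaspase-3 and caspase-9; Buffer or medium: Hepes pH 7.5 with detergent and BSA; Reagent: cytochrome c trigger plus (Z-DEVD)2-Rh110 caspase-3 substrate; Times: compound with Apaf-1, dATP, procaspase-3 30 min, then 50 min reaction, room temperature; Technique: Rh110 fluorescence intensity.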
# GSTO1 inh = counter-screen for RBBP9 inhibitors: inhibitors of human GSTO1. P78417. recombinant GSTO1, activity-based probe fluorescence polarization. inhibition, % at 5.96 µM. 300,000 tested, 1.1% active;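 active = inhibition above the campaign mean inhibition plus 3 SD, cut at about 35% in these data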
# procasp7 counter = counter-screen for procaspase-3 activators: activators of human procaspase-7 | 330,000 tested, 0.093% active | recombinant procaspase-7, Ac-DEVD-pNA absorbance 405 nm; D23A/D198A/D206A triple mutant, cannot self-cleave; scale: DMSO 0, 5 µM enzyme 100 | P55210 | activation, % at 8.5 µM;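 active = percent activation above the screen-wide mean plus 3 SD, cut at about 25% in these data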
#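 Replicates: singlicate. Assay system: Procaspase-7 triple mutant (PC-7 D3A). Signal: 405 nm absorbance of p-nitroaniline. Times: 1 h preincubation, 2 h reaction. Buffer or medium: Zinc-free HEPES pH 7.4 with 300 mM NaCl, 0.01% Triton X-100. Also added: DEVD-pNA substrate. Benchmarks: DMSO wells as 0%, DMSO with 5 µM added PC-7 as 100%.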
# EBNA-1 inhibitor = blocks EBNA-1 binding to DNA; EBNA-1 DNA binding, fluorescence polarization; inhibition, % at 14.8 µM; 300,000 tested, 0.34% active; AID 1950; in the data active = inhibition above about 28%
# proCasp3 act = activates human procaspase-3. P42574. 330,000 tested, 0.11% active. AID 463141. recombinant procaspase-3 D3A, Ac-DEVD-pNA absorbance 405 nm. activation, % at 8.5 µM;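 active = activation above the mean of all tested compounds plus 3 SD, cut at about 21% in these data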
#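 Assay system – Procaspase-3 D3A mutant · Benchmarks – DMSO low control, extra-enzyme high control · Technique – 405 nm absorbance of p-nitroaniline, reads at 0 and 120 min · Doses – 8.5 µM nominal · Measure – % activation between DMSO and enzyme-spiked controls · Also added – Ac-DEVD-pNA chromogenic peptide substrate · Schedule – 1 h compound preincubation, 2 h substrate hydrolysis at 25 °C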
# Apaf-1 inh conf2 = confirmation of Apaf-1 inhibitors | AID 504614 | reconstituted apoptosome, caspase-3 DEVD-Rh110 fluorescence | inhibition, % at 20 µM | 1,800 tested, 25% active | shares compounds with Apaf-1 inh;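 active = mean inhibition of at least 40% at 20 µM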
# Rh110 quench = Rh110 signal interference in Apaf-1 inhibitor counter-screen | Rh110 fluorescence interference, quenched caspase reaction | shares compounds with Apaf-1 inh | 1,800 tested, under 10 active | activation (fluorescence interference), % at 20 µM;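 active = signal rise of 40% or more at 20 µM, treated as a fluorescence artifact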
# Apaf1 inh interf = counter-screen for Apaf-1 inhibitors: fluorescence interference, dose response | shares compounds with Apaf-1 inh | IC50, µM | fluorescence interference counterscreen, Apaf-1 assay format | 460 tested, under 10 active; call rule not given here
# Numbers stand for hits; – = inactive; · = no result shown.
SMILES,ZTA DNA inh,Apaf-1 inh,GSTO1 inh,procasp7 counter,EBNA-1 inhibitor,proCasp3 act,Apaf-1 inh conf2,Rh110 quench,others
COc1ccc(S(=O)(=O)Oc2ccc3cccc(N)c3c2)cc1,–,88,–,–,–,–,–,–,
CCN1CCN(S(=O)(=O)c2ccc(Cl)c(C(=O)N(C)Cc3cccc(Cl)c3Cl)c2)CC1,–,43,–,–,–,–,–,–,
COc1ccc2nc(C)cc(N/N=C/c3ccccc3)c2c1,–,50.3,·,–,·,–,–,–,
COc1ccc(OC)c(C(=O)COC(=O)COc2ccccc2)c1,·,–,·,–,·,–,·,·,
CC(=O)NC1=C(NC2CCS(=O)(=O)C2)C(=O)c2ccccc2C1=O (configuration not stated),–,40.8,–,–,–,–,–,–,
S=C(Nc1cccnc1)Nc1cccc2cnccc12,–,86,–,–,–,–,–,–,
CCOC(=O)Cn1cc(/C=N/NC(=O)c2cc3ccccc3o2)c2ccccc21,–,–,–,–,–,–,·,·,
C#CCOCCOCCOCCNc1nc(N2CCN(C(=O)[C@H]([C@@H](C)CC)n3cc([C@@H](N)CC(C)C)nn3)CC2)nc(N2CCN(C(=O)[C@H](Cc3cc4ccccc4[nH]3)n3cc([C@@H](N)Cc4ccc(O)cc4)nn3)CC2)n1,–,56.4,–,–,–,–,–,–,
COc1ccc(S(=O)(=O)Nc2cccc3c2O[C@H](CN(C)Cc2ccncc2)[C@@H](C)CN([C@H](C)CO)C3=O)cc1,·,–,·,–,·,–,·,·,
O=C(NC(=S)NCc1ccco1)c1ccccc1[N+](=O)[O-],–,–,–,–,–,–,·,·,
CCCCn1c(N)c(N(CC)C(=O)C2CCC2)c(=O)[nH]c1=O,–,–,·,–,·,–,·,·,
Cc1ccc(S(=O)(=O)N2CCN(C(=O)CCOc3cc(C)ccc3C)CC2)cc1,–,40,·,–,·,–,–,–,
COc1ccc(C(=O)OCC(=O)c2c(N)n(C)c(=O)n(C)c2=O)cc1OC,–,–,–,–,–,–,·,·,
C=CCC[C@@H](Cc1ccc(F)cc1)C(=O)OC[C@@H]1CCCN1C(=O)[C@H](CC=C)CC(=O)N[C@H](CO)Cc1ccccc1,·,43,·,–,·,–,–,–,
COc1ccc(/C=C(/NC(=O)c2ccc(OC)c(OC)c2)C(=O)NCCc2c[nH]c3ccccc23)cc1,–,–,–,–,–,–,·,·,
CCOC(=O)C1=C(COC(=O)c2ccc([N+](=O)[O-])s2)NC(=O)NC1C (configuration not stated),·,46,·,–,·,–,–,–,
CC/C(=C(/CC)c1ccc(O)cc1)c1ccc(O)cc1,–,–,–,–,–,–,·,·,
C[C@H](CO)N1C[C@H](C)[C@@H](CN(C)S(C)(=O)=O)Oc2ccc(NS(=O)(=O)c3cn(C)cn3)cc2C1=O,·,–,·,–,·,–,·,·,
O=C(CSc1nnc(COc2ccccc2)o1)c1ccccc1,–,–,–,–,–,–,·,·,
COc1ccc(-c2cc(=O)n(-c3ccc([N+](=O)[O-])cc3)[nH]2)cc1,–,65,53,–,–,–,–,–,
CC(C)[C@@H]1CN=C(N)N1C[C@@H]1CCCN1C[C@H](C)N1C[C@@H](Cc2ccccc2)N(CCc2ccc(Cl)c(Cl)c2)C1=N,·,54,·,–,·,–,–,–,
CC/C(=C(\c1ccc(O)cc1)c1ccc(OCCN(C)C)cc1)c1ccccc1,–,65,–,–,–,–,–,–,
Cc1nn2c(-c3ccncc3)nnc2c2ccccc12,–,74,–,–,–,–,86,–,Apaf1 inh interf=–
C[C@H](CO)N1C[C@H](C)[C@@H](CN(C)S(=O)(=O)c2ccccc2)Oc2ccc(NC(=O)NC3CCCCC3)cc2C1=O,·,–,·,–,·,–,·,·,
COc1ccc(C(=O)c2nccc3cc(OC)c(OC)cc23)cc1OC,–,84,·,–,·,–,44,–,Apaf1 inh interf=–
COCc1ccc(CN2CCC(C(=O)Nc3cccc(-c4cccc(Cl)c4)c3)CC2)o1,–,49.3,–,–,–,–,–,–,
COc1cccc(-c2ccc(NC(=O)C3CCCN(Cc4cnn(C(C)C)c4)C3)cc2)c1 (configuration not stated),–,–,–,–,–,–,·,·,
